Tests used:
Format in all cases: functional
[1] = test system: DLD-1; experiment: Anticancer activity against human DLD-1 cells assessed as cell doubling measured for 72 hrs by DAPI staining based analysis
[2] = test system: NCI-H520; experiment: Anticancer activity against human NCI-H520 cells assessed as cell doubling measured for 72 hrs by DAPI staining based analysis
[3] = Anticancer activity against human C4-1 cells assessed as cell doubling measured for 72 hrs by DAPI staining based analysis
[4] = test system: ACHN; experiment: Anticancer activity against human ACHN cells assessed as cell doubling measured for 72 hrs by DAPI staining based analysis
[5] = test system: YAPC; experiment: Anticancer activity against human YAPC cells assessed as cell growth inhibition measured after 72 hrs by DAPI staining based analysis
[6] = test system: CCF-STTG1; experiment: Anticancer activity against human CCF-STTG1 cells assessed as cell doubling measured for 72 hrs by DAPI staining based analysis
How it was run: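 Cell-growth inhibition in 384-well plates. DNA content of fixed cells stained with DAPI was read by automated imaging 24 h after seeding (T0) and again after a further 72 h exposure to varying drug concentrations (T72). T72 values were normalized to T0, and curves were fitted to give the concentration causing 50% growth inhibition relative to T0 and Ymax (GI50).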

[7] = test system: SNU-449; experiment: Anticancer activity against human SNU-449 cells assessed as cell doubling measured for 72 hrs by DAPI staining based analysis
[8] = test system: Detroit 562; experiment: Anticancer activity against human Detroit 562 cells assessed as cell doubling measured for 72 hrs by DAPI staining based analysis
[9] = test system: G-401; experiment: Anticancer activity against human G-401 cells assessed as cell growth inhibition measured after 72 hrs by DAPI staining based analysis
How it was run: (§1)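 Cells seeded, DAPI-stained DNA content of fixed cells read by imaging 24 h after seeding (T0), and again after a further 72 h exposure to a range of drug concentrations (T72). T72 values were normalized to T0. Curve fits gave the concentration producing 50% growth inhibition relative to T0 and Ymax (GI50).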

[10] = test system: SW1463; experiment: Anticancer activity against human SW1463 cells assessed as cell doubling measured for 72 hrs by DAPI staining based analysis
[11] = test system: SK-N-FI; experiment: Anticancer activity against human SK-N-FI cells assessed as cell doubling measured for 72 hrs by DAPI staining based analysis
[12] = test system: MC-IXC; experiment: Anticancer activity against human MC-IXC cells assessed as cell doubling measured for 72 hrs by DAPI staining based analysis
[13] = test system: SK-MEL3; experiment: Anticancer activity against human SK-MEL3 cells assessed as cell growth inhibition measured after 72 hrs by DAPI staining based analysis
[14] = test system: Hep 3B2; experiment: Anticancer activity against human Hep3B cells assessed as cell doubling measured for 72 hrs by DAPI staining based analysis
[15] = test system: NCI-H520; experiment: Anticancer activity against human NCI-H520 cells assessed as cell growth inhibition measured after 72 hrs by DAPI staining based analysis
[16] = test system: MCF-10A; experiment: Anticancer activity against human MCF-10A cells assessed as cell growth inhibition measured after 72 hrs by DAPI staining based analysis
[17] = test system: CESS; experiment: Anticancer activity against human CESS cells assessed as cell doubling measured for 72 hrs by DAPI staining based analysis
[18] = test system: HT-1080; experiment: Anticancer activity against human HT-1080 cells assessed as cell growth inhibition measured after 72 hrs by DAPI staining based analysis
[19] = test system: NCI-H209; experiment: Anticancer activity against human NCI-H209 cells assessed as cell doubling measured for 72 hrs by DAPI staining based analysis
[20] = test system: NCI-H661; experiment: Anticancer activity against human NCI-H661 cells assessed as cell doubling measured for 72 hrs by DAPI staining based analysis
[21] = test system: SK-N-DZ; experiment: Anticancer activity against human SK-N-DZ cells assessed as cell doubling measured for 72 hrs by DAPI staining based analysis
[22] = test system: MES-SA; experiment: Anticancer activity against human MES-SA cells assessed as cell growth inhibition measured after 72 hrs by DAPI staining based analysis
[23] = test system: HeLa; experiment: Anticancer activity against human HeLa cells assessed as cell doubling measured for 72 hrs by DAPI staining based analysis
[24] = test system: HCT-15; experiment: Anticancer activity against human HCT-15 cells assessed as cell growth inhibition measured after 72 hrs by DAPI staining based analysis
[25] = test system: SR; experiment: Anticancer activity against human SR cells assessed as cell doubling measured for 72 hrs by DAPI staining based analysis
[26] = test system: SNU-423; experiment: Anticancer activity against human SNU-423 cells assessed as cell growth inhibition measured after 72 hrs by DAPI staining based analysis
[27] = test system: A673; experiment: Anticancer activity against human A673 cells assessed as cell growth inhibition measured after 72 hrs by DAPI staining based analysis
How it was run: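 Cells were seeded and, after 24 h, DNA content was read as T0. Cells were then exposed to varying drug concentrations for a further 72 h (T72). Fixed cells were DAPI-stained and DNA content measured by automated imaging. T72 values were normalized to T0. GI50 is the concentration giving 50% growth inhibition between T0 and Ymax, obtained by curve fitting.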

[28] = test system: NCI-N87; experiment: Anticancer activity against human NCI-N87 cells assessed as cell doubling measured for 72 hrs by DAPI staining based analysis
[29] = test system: RPMI-8226; experiment: Anticancer activity against human RPMI-8226 cells assessed as cell doubling measured for 72 hrs by DAPI staining based analysis
[30] = test system: MCF7; experiment: Anticancer activity against human MCF7 cells assessed as cell doubling measured for 72 hrs by DAPI staining based analysis
[31] = test system: TK-10; experiment: Anticancer activity against human TK-10 cells assessed as cell doubling measured for 72 hrs by DAPI staining based analysis
[32] = test system: HEC-1B cell line; experiment: Anticancer activity against human HEC-1B cells assessed as cell growth inhibition measured after 72 hrs by DAPI staining based analysis
[33] = test system: SK-N-FI; experiment: Anticancer activity against human SK-N-FI cells assessed as cell growth inhibition measured after 72 hrs by DAPI staining based analysis
[34] = test system: HCC 2998; experiment: Anticancer activity against human HCC 2998 cells assessed as cell doubling measured for 72 hrs by DAPI staining based analysis
[35] = test system: HeLa; experiment: Anticancer activity against human HeLa cells assessed as cell growth inhibition measured after 72 hrs by DAPI staining based analysis
[36] = test system: J82; experiment: Anticancer activity against human J82 cells assessed as cell growth inhibition measured after 72 hrs by DAPI staining based analysis
[37] = test system: SJRH30; experiment: Anticancer activity against human SJRH30 cells assessed as cell growth inhibition measured after 72 hrs by DAPI staining based analysis
[38] = test system: SNU1; experiment: Anticancer activity against human SNU1 cells assessed as cell growth inhibition measured after 72 hrs by DAPI staining based analysis
[39] = test system: DU-4475; experiment: Anticancer activity against human DU-4475 cells assessed as cell doubling measured for 72 hrs by DAPI staining based analysis
[40] = test system: PC-3; experiment: Anticancer activity against human PC-3 cells assessed as cell doubling measured for 72 hrs by DAPI staining based analysis
[41] = test system: HCC 2998; experiment: Anticancer activity against human HCC 2998 cells assessed as cell growth inhibition measured after 72 hrs by DAPI staining based analysis; how it was run: as §1

GI50 [13]: 30 nM
GI50 [15]: 34 nM
GI50 [18]: 24 nM
GI50 [24]: 151 nM
GI50 [26]: 34 nM
GI50 [33]: 120 nM
GI50 [35]: 20 nM
GI50 [38]: > 10000 nM
GI50 [41]: 29 nM
SMILES: CC(C)Oc1ccc(C(=O)N[C@H](CNC(=O)CN(C)C)Cc2ccc(-c3cn4cccc([C@H](C)O)c4n3)cc2)cc1Cl [GSK-923295A]
Activity [1]: 4.11
Activity [2]: 2.15
Activity [3]: 2.93
Activity [4]: 2.51
GI50 [5]: 59 nM
Activity [6]: 1.2
Activity [7]: 2.33
Activity [8]: 2.52
GI50 [9]: 26 nM
Activity [10]: 1.22
Activity [11]: 1.24
Activity [12]: 2.67
Activity [14]: 2.37
GI50 [16]: 16 nM
Activity [17]: 1.39
Activity [19]: 1.12
Activity [20]: 1.56
Activity [21]: 1.81
GI50 [22]: 65 nM
Activity [23]: 2.83
Activity [25]: 2.84
GI50 [27]: 23 nM
Activity [28]: 2.53
Activity [29]: 1.96
Activity [30]: 1.65
Activity [31]: 1.94
GI50 [32]: 28 nM
Activity [34]: 2.76
GI50 [36]: 114 nM
GI50 [37]: 26 nM
Activity [39]: 2.05
Activity [40]: 3.07

— ChEMBL document CHEMBL5705890, “Antitumor activity of an allosteric inhibitor of centromere-associated protein-E” (Proc Natl Acad Sci U S A, 2010)
